Each structure is given as a SMILES string. A value given as a limit tells only on which side of the number the result lay.

The term IC50 denotes the concentration at which inhibition is half-maximal.

The subject of test [1] is HL-60. The test is described as follows: Cytotoxicity against human HL60 cells assessed as growth inhibition by MTT assay. It is filed as functional, cell-based. The gist of the method:
(§1)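 Growth inhibition of EC9706, HL60, MCF-7 or SMMC7721 human cancer cells measured by MTT assay, with the IC50 reported as the potency value.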
In general terms: Tetrazolium dyes change colour on reduction, which living cells bring about.

Test [2] has as its system A549. The test is described as follows: Cytotoxicity against human A549 cells assessed as growth inhibition by SRB assay. It is filed as functional, cell-based. The gist of the method: (§2)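 A549 growth inhibition measured by sulforhodamine B (SRB) staining, with the IC50 reported as the potency value.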
Another test has as its system MCF7. Briefly: Cytotoxicity against human MCF7 cells assessed as growth inhibition by MTT assay. It is filed as functional, cell-based. In outline:
as §1

A short description of test [3]: Cytotoxicity against human EC9706 cells assessed as growth inhibition by MTT assay. It is filed as functional, cell-based. The gist of the method: as §1
The next test deals with SMMC-7721. The test is described as follows: Cytotoxicity against human SMMC7721 cells assessed as growth inhibition by MTT assay. It is filed as functional, cell-based. The gist of the method: as §1
Test [4] has as its system HL-60. The test is described as follows: Ratio of doxorubicin IC50 to compound IC50 for human HL60 cells. It is filed as functional.
Test [5] has as its system HL-60. Briefly: Cytotoxicity against human HL60 cells assessed as growth inhibition. It is filed as functional, cell-based. The gist of the method: as §1
The subject of test [6] is A549. The test is described as follows: Cytotoxicity against human A549 cells assessed as growth inhibition. It is filed as functional, cell-based. In outline:
as §2

For the compound `CO/C=C(/C(=O)OC)c1ccccc1COc1cc(C(F)(F)F)nc(Nc2ccc(Cl)cc2)n1`, the IC50 with HL-60 [1] came to 19 µM; with A549 [2], 1.3 µM.

Turning to `CO/C=C(/C(=O)OC)c1ccccc1COc1cc(C(F)(F)F)nc(Nc2ccc(Cl)cc2F)n1`, the IC50 with HL-60 [1] stood at 2.7 µM; with A549 [2] it was 1.3 µM.

In the case of `CO/C=C(/C(=O)OC)c1ccccc1COc1cc(C(F)(F)F)nc(Nc2ccc(F)cc2F)n1`, the IC50 stood at 4.8 µM with HL-60 [1] and 1 µM with A549 [2].

On to `CO/C=C(/C(=O)OC)c1ccccc1COc1cc(C(F)(F)F)nc(Nc2c(F)cccc2F)n1`, for which the IC50 in the test on HL-60 [1] came out at 12.1 µM; in the test on A549 [2], 41.4 µM.

Regarding `CO/C=C(/C(=O)OC)c1ccccc1COc1cc(C(F)(F)F)nc(Nc2ccc(F)c(F)c2F)n1`, the IC50 is 13.6 µM in the test with HL-60 [1] and 1 µM in the test with A549 [2].

As to `CNc1nc(OCc2ccccc2/C(=C\OC)C(=O)OC)cc(C(F)(F)F)n1`, the IC50 is 76.7 µM in the test with HL-60 [1] and 93.7 µM in the test on A549 [2].

For the compound `CCNc1nc(OCc2ccccc2/C(=C\OC)C(=O)OC)cc(C(F)(F)F)n1`, the IC50 with HL-60 [1] worked out at 0.3 µM; in the test on A549 [2], 3.2 µM.

Take `CO/C=C(/C(=O)OC)c1ccccc1COc1cc(C(F)(F)F)nc(N(C)C)n1`: the half-inhibitory concentration (IC50) with HL-60 [1] was 11.1 µM; in the test with A549 [2] it was 6 µM.

On to `CCN(CC)c1nc(OCc2ccccc2/C(=C\OC)C(=O)OC)cc(C(F)(F)F)n1`, for which the IC50 came to 15 µM in the test with HL-60 [1] and 17.9 µM in the test on A549 [2].

As to `CO/C=C(/C(=O)OC)c1ccccc1COc1cc(C(F)(F)F)nc(NC(C)C)n1`, the figures for the 50% inhibitory concentration (IC50) in the test with HL-60 [1] and in the test on A549 [2] were 3.4 µM and 9.8 µM, respectively.

For the compound `CO/C=C(/C(=O)OC)c1ccccc1COc1cc(C(F)(F)F)nc(NC2CC2)n1`, the figures for the IC50 in the test on HL-60 [1] and in the test on A549 [2] were 6.5 µM and 10 µM, respectively.

For the compound `CO/C=C(/C(=O)OC)c1ccccc1COc1cc(C(F)(F)F)nc(N2CCCCC2)n1`, the values for the IC50 with HL-60 [1] and in the test on A549 [2] were 51.6 µM and 4.9 µM, respectively.

Take `CO/C=C(/C(=O)OC)c1ccccc1COc1nc(Nc2ccccc2)nc(C(F)(F)F)c1C`: the IC50 with HL-60 [1] is 0.7 µM; with A549 [2], 7.4 µM.

Take `CO/C=C(/C(=O)OC)c1ccccc1COc1nc(Nc2ccc(Cl)cc2)nc(C(F)(F)F)c1C`: the IC50 in the test on HL-60 [1] came out at 0.7 µM; in the test on A549 [2] it was 5.5 µM.

As to `CO/C=C(/C(=O)OC)c1ccccc1COc1nc(Nc2ccc(Cl)cc2Cl)nc(C(F)(F)F)c1C`, the IC50 turned out to be 2.9 µM with HL-60 [1]; 0.4 µM with A549 [2]; 14.2 µM with MCF7; 0.44 µM in test [3]; 4.6 µM in the test with SMMC-7721.

In the case of `CO/C=C(/C(=O)OC)c1ccccc1COc1nc(Nc2ccc(F)cc2F)nc(C(F)(F)F)c1C`, the values for the 50% inhibitory concentration (IC50) with HL-60 [1] and in the test on A549 [2] were 0.0034 µM and 3.1 µM, respectively. In addition, in the test with HL-60 [4], the “Ratio IC50” value is reported as 24.

On to `CO/C=C(/C(=O)OC)c1ccccc1COc1nc(Nc2ccc(F)c(F)c2F)nc(C(F)(F)F)c1C`, for which the half-maximal inhibitory concentration (IC50) in the test on HL-60 [1] was 0.8 µM; in the test with A549 [2], 5 µM.

For the compound `CO/C=C(/C(=O)OC)c1ccccc1COc1cc(C(F)(F)F)nc(OC(C)C)n1`, the half-maximal inhibitory concentration (IC50) was 6.9 µM with HL-60 [1] and 9.8 µM in the test with A549 [2].

Turning to `CO/C=C(/C(=O)OC)c1ccccc1COc1cc(C(F)(F)F)nc(Nc2ccccc2)n1`, the concentration for half-maximal inhibition (IC50) stood at 3.3 µM in the test with HL-60 [1], 3 µM in the test with A549 [2], 3.3 µM in the test on HL-60 [5] and 3 µM with A549 [6].

On to `COc1cccc2c1C(=O)c1c(O)c3c(c(O)c1C2=O)C[C@@](O)(C(=O)CO)C[C@@H]3O[C@H]1C[C@H](N)[C@H](O)[C@H](C)O1` [DOXORUBICIN], for which the IC50 was 0.082 µM with HL-60 [1] and 0.5 µM with A549 [2].

For the compound `CO/C=C(/C(=O)OC)c1ccccc1COc1cc(C(F)(F)F)nc(Nc2ccc(Cl)cc2Cl)n1` [SYP-11277], the 50% inhibitory concentration (IC50) in the test on HL-60 [1] and with A549 [2] was more than 100 µM each time.

Source of the values: ChEMBL document CHEMBL2390955, “Synthesis of novel strobilurin-pyrimidine derivatives and their antiproliferative activity against human cancer cell lines” (Bioorg Med Chem Lett, 2013).
